The text below walks through data of ChEMBL document CHEMBL1149811, “Synthesis of novel 4,6-disubstituted quinazoline derivatives, their anti-inflammatory and anti-cancer activity (cytotoxic) against U937 leukemia cell lines” (Eur J Med Chem, 2008).

The subject of test [1] is Rattus norvegicus. Briefly: Antiinflammatory activity in Wistar rat assessed as inhibition of carrageenan-induced paw edema at 100 mg/kg, po. It counts as functional. A digest of the protocol:
(§1)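 Male Wistar rats, fasted overnight, three per group. Given orally as 1% gum acacia suspension (test 100 mg/kg, indomethacin 10 mg/kg; controls vehicle). One hour later, 0.1 ml of 1% carrageenan injected sub-plantar into left hind paw. Paw volume measured by digital plethysmometer before carrageenan and at 3 h. Percent inhibition per rat versus mean control paw volume, reported as mean ± SE.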
(In general: Carrageenan injected into the paw causes an acute inflammation.)

For a further test, the system named is U-937. Briefly: Cytotoxicity against human U937 cells after 2 days by MTT assay. The format is functional, cell-based. As to conditions: U-937, 48 h. The essentials:
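U937 human histocytic lymphoma cells grown in RPMI-1640 with 10% FBS at 37 °C under CO2. Seeded at 2 × 10^4 cells/well and compounds added after 24 h. Viability read after two days by MTT (4 h at 37 °C, formazan dissolved in DMSO, absorbance 570 nm). Percent inhibition versus untreated control; IC50 (50% cell-number decrease) by linear regression; mean ± SE of four observations.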
In general terms: Tetrazolium dyes change colour on reduction, which living cells bring about.

Test [2] concerns Rattus norvegicus. Briefly: Antiinflammatory activity in Wistar rat assessed as inhibition of carrageenan-induced paw edema at 10 mg/kg, po. It counts as functional. A digest of the protocol: as §1

In brackets after ≈: the same amount, converted by molar mass.

Consider `O=C(O)[C@H](Cc1c[nH]c2ccccc12)Nc1nc(-c2ccccc2)nc2ccc(I)cc12`, for which the inhibition in vivo at 100 mg/kg in the test on Rattus norvegicus [1] came to 0%. The same compound gave an IC50 with U-937 of 46.1 mg/L (≈ 86.3 µM).
The like results for `O=C(O)[C@H](Cc1c[nH]c2ccccc12)Nc1nc(-c2ccccc2)nc2ccccc12` were, in that order, 1.8% and 74.8 mg/L (≈ 183 µM).
In the case of `O=C(O)CNc1nc(-c2ccccc2)nc2ccccc12`, the inhibition in vivo at 100 mg/kg in the test with Rattus norvegicus [1] is 0%.
Same read-out and setting: the result for `O=C(O)CNc1nc(-c2ccccc2)nc2ccc(Br)cc12` reads 0%.
`O=C(O)CNc1nc(-c2ccccc2)nc2ccc(I)cc12`: the inhibition in vivo at 100 mg/kg with Rattus norvegicus [1] was found to be 0%.
Regarding `C[C@H](Nc1nc(-c2ccccc2)nc2ccc(I)cc12)C(=O)O`, in the test with Rattus norvegicus [1], the inhibition in vivo at 100 mg/kg amounted to 6.5%.
For the compound `O=C(O)[C@H](Cc1ccccc1)Nc1nc(-c2ccccc2)nc2ccc(Br)cc12`, the inhibition in vivo at 100 mg/kg in the test on Rattus norvegicus [1] was determined as 0%. Also, it took 50.4 mg/L (≈ 112 µM) to reach half-maximal inhibition with U-937 (IC50).
In the same order, the values of `CC[C@H](C)[C@H](Nc1nc(-c2ccccc2)nc2ccccc12)C(=O)O` are 4.1% and 121 mg/L (≈ 360 µM).
The like results for `CC[C@H](C)[C@H](Nc1nc(-c2ccccc2)nc2ccc(Br)cc12)C(=O)O` were, in that order, 0% and 32 mg/L (≈ 77.3 µM).
With `CC[C@H](C)[C@H](Nc1nc(-c2ccccc2)nc2ccc(I)cc12)C(=O)O`, in the test on Rattus norvegicus [1], the inhibition in vivo at 100 mg/kg came to 0%. Besides, 52.4 mg/L (≈ 114 µM) corresponded to half-maximal inhibition in the test on U-937 (IC50).
As for `O=C(O)[C@H](Cc1ccccc1)Nc1nc(-c2ccccc2)nc2ccccc12`, the inhibition in vivo at 100 mg/kg in the test with Rattus norvegicus [1] amounted to 0%.
As to `O=C(O)[C@H](Cc1c[nH]c2ccccc12)Nc1nc(-c2ccccc2)nc2ccc(Br)cc12`, the inhibition in vivo at 100 mg/kg in the test with Rattus norvegicus [1] was 0%. Besides, the IC50 in the test on U-937 stood at 37.9 mg/L (≈ 77.8 µM).
Take `C[C@H](Nc1nc(-c2ccccc2)nc2ccccc12)C(=O)O`: the inhibition in vivo at 100 mg/kg with Rattus norvegicus [1] was found to be 9.3%.
For the compound `C[C@H](Nc1nc(-c2ccccc2)nc2ccc(Br)cc12)C(=O)O`, the inhibition in vivo at 100 mg/kg in the test with Rattus norvegicus [1] was 0%. This compound also displayed an IC50 in the test on U-937 of 104 mg/L (≈ 280 µM).
Take `O=C(O)[C@H](Cc1ccccc1)Nc1nc(-c2ccccc2)nc2ccc(I)cc12`: in the test on Rattus norvegicus [1], the inhibition in vivo at 100 mg/kg worked out at 3.7%. The IC50 in the test with U-937 was 16.1 mg/L (≈ 32.5 µM).
Take `COc1cc([C@@H]2c3cc4c(cc3[C@@H](O[C@@H]3O[C@@H]5CO[C@@H](C)O[C@H]5[C@H](O)[C@H]3O)[C@H]3COC(=O)[C@H]23)OCO4)cc(OC)c1O` [ETOPOSIDE]: inhibition in the test on U-937 was half-maximal at 10.6 mg/L (≈ 17.9 µM) (IC50).
Turning to `COc1ccc2c(c1)c(CC(=O)O)c(C)n2C(=O)c1ccc(Cl)cc1` [INDOMETHACIN], in the test with Rattus norvegicus [2], the inhibition in vivo at 10 mg/kg came to 48%.

In general, inhibition in vivo refers to how much of the control response was suppressed. For orientation: IC50 means the midpoint of a concentration-inhibition curve. High values mean lower potency, low ones higher potency.
